Measured values as given in ChEMBL document CHEMBL3397004, “Furan-based acetylating agent for the chemical modification of proteins” (Bioorg Med Chem, 2015).
The source made the active and inactive calls. The calls are words filed in the database; no cut-off is given here.

Key:
[1] = target: Cytochrome c (Bos taurus) (UniProt P62894); assay: Induction of chemical modification in bovine heart cytochrome c in phosphate buffer assessed as appearance of new peak at 413 nm at 2 mM at pH 7.4 after overnight incubation by UV-vis spectrophotometry
Procedure, shortened: (§1)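 Cytochrome c (50 µM) incubated overnight at 37 °C, pH 7.4, with 2 mM BAMF or 2 mM aspirin in phosphate buffer. UV–vis spectra recorded about 350–600 nm (Soret and Q-band region) and compared with native protein.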

[2] = target: Cytochrome c (Bos taurus) (UniProt P62894); assay: Induction of chemical modification in bovine heart cytochrome c in phosphate buffer assessed as adduct formation at heme center at 2 mM at pH 7.4 after 1 hr by UV-vis spectrophotometry
Procedure, shortened: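 Cytochrome c treated with 2 mM acetylating agent in phosphate buffer pH 7.4. Heme redox/reduction kinetics followed by absorbance at 550 nm over 1 h, with aspirin at 2 mM as the reference acetylating agent.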

[3] = target: Lysozyme C (Gallus gallus) (UniProt P00698); assay: Induction of chemical modification in chicken egg white lysozyme assessed as exposure of hydrophobic core at 0.3 to 1.2 mM by ANS staining-based fluorescence assay
Procedure, shortened: (§2)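 Proteins (50 µM) modified overnight at 37 °C with BAMF (0.3–1.2 mM) in 50 mM phosphate pH 7.4, then measured at 5 µM. ANS was used at 16-fold over protein. Excitation 360 nm, emission 400–600 nm, slits 10 nm, 3 mm quartz cell. Blanks subtracted, each spectrum at least three times.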

[4] = target: Lysozyme C (Gallus gallus) (UniProt P00698); assay: Induction of chemical modification in chicken egg white lysozyme assessed as effect on enzyme activity at 0.3 to 1.2 mM by UV-vis spectrophotometry
Procedure, shortened: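 Lysozyme (50 µM) modified overnight at 37 °C with 0.3, 0.6, 0.9 or 1.2 mM BAMF in 50 mM phosphate pH 7.4. Hydrolytic activity read turbidimetrically as the fall in A450 of a bacterial cell suspension over 1500 s. Specific activity plotted against BAMF concentration.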

[5] = target: Cytochrome c (Bos taurus) (UniProt P62894); assay: Induction of chemical modification in bovine heart cytochrome c assessed as additional peaks at 1.2 mM at pH 7.4 by ESI-MS spectroscopic technique
[6] = target: Lysozyme C (Gallus gallus) (UniProt P00698); assay: Induction of chemical modification in chicken egg white lysozyme tertiary structure assessed as effect on adduct formation at 0.3 to 1.2 mM by circular dichroism analysis
[7] = target: Cytochrome c (Bos taurus) (UniProt P62894); assay: Induction of chemical modification in bovine heart cytochrome c assessed as denaturation temperature at 0.3 mM by UV-vis spectrophotometry (Tm = 56.5 +/- 0.1 degC)
[8] = target: Cytochrome c (Bos taurus) (UniProt P62894); assay: Induction of chemical modification in bovine heart cytochrome c assessed as change in negative peaks of at 282 nm and 289 nm of tyrosyl side chains at 0.3 to 1.2 mM by circular dichroism analysis
[9] = target: Cytochrome c (Bos taurus) (UniProt P62894); assay: Induction of chemical modification in bovine heart cytochrome c assessed as denaturation temperature at 1.2 mM by UV-vis spectrophotometry (Tm = 56.5 +/- 0.1 degC)
[10] = target: Cytochrome c (Bos taurus) (UniProt P62894); assay: Induction of chemical modification in bovine heart cytochrome c tertiary structure assessed as effect on adduct formation at 0.3 to 1.2 mM by circular dichroism analysis
[11] = target: Cytochrome c (Bos taurus) (UniProt P62894); assay: Induction of chemical modification in bovine heart cytochrome c in phosphate buffer assessed as appearance of new peak at 414 nm at 2 mM at pH 7.4 after overnight incubation by UV-vis spectrophotometry; procedure, shortened: as §1
[12] = target: Cytochrome c (Bos taurus) (UniProt P62894); assay: Induction of chemical modification in bovine heart cytochrome c in phosphate buffer assessed as disappearance of peak at 530 nm and appearance of new peaks at 522 and 551 nm at pH 7.4 after overnight incubation by UV-vis spectrophotometry; procedure, shortened: as §1
[13] = target: Cytochrome c (Bos taurus) (UniProt P62894); assay: Induction of chemical modification in bovine heart cytochrome c assessed as denaturation temperature at 0.9 mM by UV-vis spectrophotometry (Tm = 56.5 +/- 0.1 degC)
[14] = target: Cytochrome c (Bos taurus) (UniProt P62894); assay: Induction of chemical modification in bovine heart cytochrome c assessed as exposure of hydrophobic core at 0.3 to 1.2 mM by ANS staining-based fluorescence assay; procedure, shortened: as §2
[15] = target: Cytochrome c (Bos taurus) (UniProt P62894); assay: Induction of chemical modification in bovine heart cytochrome c assessed as denaturation temperature at 0.6 mM by UV-vis spectrophotometry (Tm = 56.5 +/- 0.1 degC)
[16] = target: Cytochrome c (Bos taurus) (UniProt P62894); assay: Induction of chemical modification in bovine heart cytochrome c tertiary structure in phosphate buffer assessed as intact band at 695 nm at pH 7.4 after overnight incubation by UV-vis spectrophotometry
Procedure, shortened: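 Cytochrome c modified overnight at 37 °C in 50 mM phosphate pH 7.4 with BAMF. UV–vis absorbance scanned 600–800 nm to monitor the 695 nm Met-80–heme ligand band, compared with native protein.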

Cytochrome c (Bos taurus), sequence (P62894 whole entry): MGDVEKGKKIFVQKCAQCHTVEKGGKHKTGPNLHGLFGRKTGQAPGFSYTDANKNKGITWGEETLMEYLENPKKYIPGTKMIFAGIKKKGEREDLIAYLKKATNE
Lysozyme C (Gallus gallus), sequence (P00698 whole entry): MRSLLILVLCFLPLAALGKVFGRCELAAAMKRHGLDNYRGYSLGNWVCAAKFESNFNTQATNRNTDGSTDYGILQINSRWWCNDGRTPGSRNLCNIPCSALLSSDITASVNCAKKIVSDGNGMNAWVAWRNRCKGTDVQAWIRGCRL

| Activity [1] | Activity [2] | Activity [3] | Activity [4] | Activity [5] | Activity [6] | Tm [7] [°C] | Activity [8] | Tm [9] [°C] | Activity [10] | Activity [11] | Activity [12] | Tm [13] [°C] | Activity [14] | Tm [15] [°C] | Activity [16] | SMILES |
| --- | --- | --- | --- | --- | --- | --- | --- | --- | --- | --- | --- | --- | --- | --- | --- | --- |
| Active | – | – | – | – | – | – | – | – | – | – | – | – | – | – | – | CC(=O)Oc1ccccc1C(=O)O |
| – | Active | inactive | inactive | Active | inactive | 54.8 | inactive | 53 | inactive | Active | Active | 53.8 | inactive | 54.7 | inactive | CC(=O)OCc1ccc(COC(C)=O)o1 |
